# Laboratory results from ChEMBL document CHEMBL5303300, “EUbOPEN Chemogenomics Library - Multiplex” (2023).
# “And” between values parts separate entries of the source, which are not always exact repeats. Equal entries are not always repeated.
# Legend:
# Type in all cases: toxicity, cell-based
# [1] = test system: Fibroblast; test: Multiplex assay against human fibroblast; conditions: number of replicates 2
# Outline: (§1)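 Tubulin, mitochondrial-mass and membrane-permeability phenotypes are per cents of healthy-nucleus cells. Cells were gated by CellPathfinder machine learning into Hoechst high-intensity objects or normal cells, normal cells into healthy, pyknosed or fragmented nuclei, and pyknosed cells into mitotic or apoptotic. Before that, live cells stained at seeding with Hoechst33342, BioTracker Green Microtubule Cytoskeleton Dye, MitoTracker Red and Annexin V Alexa Fluor 680 were imaged on a CQ1 microscope at 37°C and 5% CO2 after compound addition.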
# [2] = test system: HEK-293T; test: Multiplex assay against HEK293T; conditions: human, number of replicates 2; outline: as §1
# [3] = test system: U2OS; test: Multiplex assay against U2OS; conditions: human, number of replicates 2; outline: as §1
# [4] = 12 h, 1 µM, compound concentration 1 uM
# [5] = 12 h, 10 µM, compound concentration 10 uM
# [6] = 24 h, 1 µM, compound concentration 1 uM
# [7] = 24 h, 10 µM, compound concentration 10 uM
# [8] = 48 h, 1 µM, compound concentration 1 uM
# [9] = 48 h, 10 µM, compound concentration 10 uM
compound,measurement,setting,value
CN1CCN(C(=O)Cc2ccc(N/C(=C3\C(=O)Nc4cc(Cl)ccc43)c3ccccc3)cc2)CC1,Population Apoptotic (%),[1]; [4],43% and 30%
same,Population Fragmented Nuclei (%),[1]; [4],9% and 8%
same,Population Healthy Nuclei (%),[1]; [4],69%
same,Population Hoechst High Intensity Objects (%),[1]; [4],0%
same,Population Membrane Permeable-Phenotype (%),[1]; [4],5% and 7%
same,Population Mitochondria Different-Phenotype (%),[1]; [4],0% and 1%
same,Population Mitotic Cells (%),[1]; [4],56% and 69%
same,Population Normal (%),[1]; [4],100%
same,Population Pyknosed Nuclei (%),[1]; [4],20% and 21%
same,Population Tubulin-Different-Phenotype (%),[1]; [4],8% and 15%
same,Total Cell Count,[1]; [4],178 and 179
same,Population Apoptotic (%),[1]; [5],51% and 36%
same,Population Fragmented Nuclei (%),[1]; [5],12% and 11%
same,Population Healthy Nuclei (%),[1]; [5],74% and 67%
same,Population Hoechst High Intensity Objects (%),[1]; [5],0%
same,Population Membrane Permeable-Phenotype (%),[1]; [5],7% and 5%
same,Population Mitochondria Different-Phenotype (%),[1]; [5],2%
same,Population Mitotic Cells (%),[1]; [5],48% and 63%
same,Population Normal (%),[1]; [5],100%
same,Population Pyknosed Nuclei (%),[1]; [5],12% and 21%
same,Population Tubulin-Different-Phenotype (%),[1]; [5],34% and 26%
same,Total Cell Count,[1]; [5],240 and 203
same,Population Apoptotic (%),[1]; [6],43% and 52%
same,Population Fragmented Nuclei (%),[1]; [6],7% and 12%
same,Population Healthy Nuclei (%),[1]; [6],72% and 68%
same,Population Hoechst High Intensity Objects (%),[1]; [6],0%
same,Population Membrane Permeable-Phenotype (%),[1]; [6],5%
same,Population Mitochondria Different-Phenotype (%),[1]; [6],0% and 2%
same,Population Mitotic Cells (%),[1]; [6],56% and 47%
same,Population Normal (%),[1]; [6],100%
same,Population Pyknosed Nuclei (%),[1]; [6],20% and 19%
same,Population Tubulin-Different-Phenotype (%),[1]; [6],12% and 10%
same,Total Cell Count,[1]; [6],193 and 174
same,Population Apoptotic (%),[1]; [7],51% and 56%
same,Population Fragmented Nuclei (%),[1]; [7],12% and 17%
same,Population Healthy Nuclei (%),[1]; [7],74% and 67%
same,Population Hoechst High Intensity Objects (%),[1]; [7],0%
same,Population Membrane Permeable-Phenotype (%),[1]; [7],2%
same,Population Mitochondria Different-Phenotype (%),[1]; [7],5% and 8%
same,Population Mitotic Cells (%),[1]; [7],48% and 43%
same,Population Normal (%),[1]; [7],100% and 99%
same,Population Pyknosed Nuclei (%),[1]; [7],12% and 14%
same,Population Tubulin-Different-Phenotype (%),[1]; [7],35% and 28%
same,Total Cell Count,[1]; [7],232 and 216
same,Population Apoptotic (%),[1]; [8],64% and 72%
same,Population Fragmented Nuclei (%),[1]; [8],12% and 16%
same,Population Healthy Nuclei (%),[1]; [8],75% and 68%
same,Population Hoechst High Intensity Objects (%),[1]; [8],0%
same,Population Membrane Permeable-Phenotype (%),[1]; [8],5% and 3%
same,Population Mitochondria Different-Phenotype (%),[1]; [8],0%
same,Population Mitotic Cells (%),[1]; [8],36% and 27%
same,Population Normal (%),[1]; [8],100%
same,Population Pyknosed Nuclei (%),[1]; [8],12% and 15%
same,Population Tubulin-Different-Phenotype (%),[1]; [8],9% and 5%
same,Total Cell Count,[1]; [8],200 and 186
same,Population Apoptotic (%),[1]; [9],65% and 75%
same,Population Fragmented Nuclei (%),[1]; [9],11% and 17%
same,Population Healthy Nuclei (%),[1]; [9],76% and 65%
same,Population Hoechst High Intensity Objects (%),[1]; [9],0%
same,Population Membrane Permeable-Phenotype (%),[1]; [9],3% and 1%
same,Population Mitochondria Different-Phenotype (%),[1]; [9],4% and 5%
same,Population Mitotic Cells (%),[1]; [9],34% and 25%
same,Population Normal (%),[1]; [9],100%
same,Population Pyknosed Nuclei (%),[1]; [9],12% and 16%
same,Population Tubulin-Different-Phenotype (%),[1]; [9],37% and 25%
same,Total Cell Count,[1]; [9],213 and 212
same,Population Apoptotic (%),[2]; [4],28% and 39%
same,Population Fragmented Nuclei (%),[2]; [4],2% and 3%
same,Population Healthy Nuclei (%),[2]; [4],86% and 84%
same,Population Hoechst High Intensity Objects (%),[2]; [4],5%
same,Population Membrane Permeable-Phenotype (%),[2]; [4],2% and 4%
same,Population Mitochondria Different-Phenotype (%),[2]; [4],10% and 16%
same,Population Mitotic Cells (%),[2]; [4],71% and 60%
same,Population Normal (%),[2]; [4],94%
same,Population Pyknosed Nuclei (%),[2]; [4],11% and 12%
same,Population Tubulin-Different-Phenotype (%),[2]; [4],45% and 47%
same,Total Cell Count,[2]; [4],870 and 527
same,Population Apoptotic (%),[2]; [5],40% and 34%
same,Population Fragmented Nuclei (%),[2]; [5],1%
same,Population Healthy Nuclei (%),[2]; [5],86% and 81%
same,Population Hoechst High Intensity Objects (%),[2]; [5],3% and 5%
same,Population Membrane Permeable-Phenotype (%),[2]; [5],4% and 6%
same,Population Mitochondria Different-Phenotype (%),[2]; [5],22% and 18%
same,Population Mitotic Cells (%),[2]; [5],60% and 65%
same,Population Normal (%),[2]; [5],96% and 94%
same,Population Pyknosed Nuclei (%),[2]; [5],11% and 16%
same,Population Tubulin-Different-Phenotype (%),[2]; [5],67% and 69%
same,Total Cell Count,[2]; [5],702 and 579
same,Population Apoptotic (%),[2]; [6],29% and 31%
same,Population Fragmented Nuclei (%),[2]; [6],4%
same,Population Healthy Nuclei (%),[2]; [6],87%
same,Population Hoechst High Intensity Objects (%),[2]; [6],9% and 5%
same,Population Membrane Permeable-Phenotype (%),[2]; [6],3%
same,Population Mitochondria Different-Phenotype (%),[2]; [6],6% and 10%
same,Population Mitotic Cells (%),[2]; [6],70% and 68%
same,Population Normal (%),[2]; [6],90% and 94%
same,Population Pyknosed Nuclei (%),[2]; [6],7% and 8%
same,Population Tubulin-Different-Phenotype (%),[2]; [6],28% and 32%
same,Total Cell Count,[2]; [6],1172 and 750
same,Population Apoptotic (%),[2]; [7],29% and 34%
same,Population Fragmented Nuclei (%),[2]; [7],3% and 4%
same,Population Healthy Nuclei (%),[2]; [7],88% and 86%
same,Population Hoechst High Intensity Objects (%),[2]; [7],4% and 5%
same,Population Membrane Permeable-Phenotype (%),[2]; [7],3% and 4%
same,Population Mitochondria Different-Phenotype (%),[2]; [7],12% and 9%
same,Population Mitotic Cells (%),[2]; [7],70% and 65%
same,Population Normal (%),[2]; [7],95% and 94%
same,Population Pyknosed Nuclei (%),[2]; [7],8% and 9%
same,Population Tubulin-Different-Phenotype (%),[2]; [7],48%
same,Total Cell Count,[2]; [7],992 and 819
same,Population Apoptotic (%),[2]; [8],17%
same,Population Fragmented Nuclei (%),[2]; [8],13% and 7%
same,Population Healthy Nuclei (%),[2]; [8],83% and 87%
same,Population Hoechst High Intensity Objects (%),[2]; [8],9% and 8%
same,Population Membrane Permeable-Phenotype (%),[2]; [8],3%
same,Population Mitochondria Different-Phenotype (%),[2]; [8],0% and 1%
same,Population Mitotic Cells (%),[2]; [8],82%
same,Population Normal (%),[2]; [8],90% and 91%
same,Population Pyknosed Nuclei (%),[2]; [8],2% and 4%
same,Population Tubulin-Different-Phenotype (%),[2]; [8],12% and 15%
same,Total Cell Count,[2]; [8],2950 and 1758
same,Population Apoptotic (%),[2]; [9],17% and 42%
same,Population Fragmented Nuclei (%),[2]; [9],10% and 8%
same,Population Healthy Nuclei (%),[2]; [9],85% and 87%
same,Population Hoechst High Intensity Objects (%),[2]; [9],8% and 9%
same,Population Membrane Permeable-Phenotype (%),[2]; [9],4%
same,Population Mitochondria Different-Phenotype (%),[2]; [9],3%
same,Population Mitotic Cells (%),[2]; [9],82% and 58%
same,Population Normal (%),[2]; [9],91% and 90%
same,Population Pyknosed Nuclei (%),[2]; [9],3% and 4%
same,Population Tubulin-Different-Phenotype (%),[2]; [9],31% and 34%
same,Total Cell Count,[2]; [9],1910 and 1370
same,Population Apoptotic (%),[3]; [4],100% and 55%
same,Population Healthy Nuclei (%),[3]; [4],57% and 86%
same,Population Hoechst High Intensity Objects (%),[3]; [4],0%
same,Population Membrane Permeable-Phenotype (%),[3]; [4],8% and 3%
same,Population Mitochondria Different-Phenotype (%),[3]; [4],8% and 0%
same,Population Normal (%),[3]; [4],100%
same,Population Pyknosed Nuclei (%),[3]; [4],7% and 10%
same,Population Tubulin-Different-Phenotype (%),[3]; [4],66% and 71%
same,Population Fragmented Nuclei (%),[3]; [5],3% and 12%
same,Population Healthy Nuclei (%),[3]; [5],81% and 77%
same,Population Hoechst High Intensity Objects (%),[3]; [5],0%
same,Population Mitochondria Different-Phenotype (%),[3]; [5],0%
same,Population Mitotic Cells (%),[3]; [5],43% and 100%
same,Population Normal (%),[3]; [5],100%
same,Population Pyknosed Nuclei (%),[3]; [5],14% and 9%
same,Population Tubulin-Different-Phenotype (%),[3]; [5],55% and 33%
same,Population Apoptotic (%),[3]; [6],66% and 69%
same,Population Healthy Nuclei (%),[3]; [6],64% and 88%
same,Population Hoechst High Intensity Objects (%),[3]; [6],0%
same,Population Mitochondria Different-Phenotype (%),[3]; [6],12% and 0%
same,Population Mitotic Cells (%),[3]; [6],33% and 30%
same,Population Normal (%),[3]; [6],100% and 99%
same,Population Pyknosed Nuclei (%),[3]; [6],16% and 9%
same,Population Tubulin-Different-Phenotype (%),[3]; [6],79% and 73%
same,Population Apoptotic (%),[3]; [7],33% and 62%
same,Population Fragmented Nuclei (%),[3]; [7],0% and 4%
same,Population Healthy Nuclei (%),[3]; [7],90% and 82%
same,Population Hoechst High Intensity Objects (%),[3]; [7],0%
same,Population Membrane Permeable-Phenotype (%),[3]; [7],10% and 2%
same,Population Mitochondria Different-Phenotype (%),[3]; [7],10% and 3%
same,Population Mitotic Cells (%),[3]; [7],66% and 37%
same,Population Normal (%),[3]; [7],100% and 99%
same,Population Pyknosed Nuclei (%),[3]; [7],9% and 12%
same,Population Tubulin-Different-Phenotype (%),[3]; [7],58% and 59%
same,Population Apoptotic (%),[3]; [8],75% and 58%
same,Population Healthy Nuclei (%),[3]; [8],75% and 89%
same,Population Hoechst High Intensity Objects (%),[3]; [8],0%
same,Population Membrane Permeable-Phenotype (%),[3]; [8],6% and 0%
same,Population Mitochondria Different-Phenotype (%),[3]; [8],3% and 0%
same,Population Mitotic Cells (%),[3]; [8],25% and 41%
same,Population Normal (%),[3]; [8],100% and 99%
same,Population Pyknosed Nuclei (%),[3]; [8],9% and 7%
same,Population Tubulin-Different-Phenotype (%),[3]; [8],83% and 85%
same,Population Apoptotic (%),[3]; [9],83% and 75%
same,Population Fragmented Nuclei (%),[3]; [9],5% and 3%
same,Population Healthy Nuclei (%),[3]; [9],84% and 87%
same,Population Hoechst High Intensity Objects (%),[3]; [9],0%
same,Population Membrane Permeable-Phenotype (%),[3]; [9],2%
same,Population Mitochondria Different-Phenotype (%),[3]; [9],8% and 1%
same,Population Mitotic Cells (%),[3]; [9],16% and 24%
same,Population Normal (%),[3]; [9],100%
same,Population Pyknosed Nuclei (%),[3]; [9],10% and 8%
same,Population Tubulin-Different-Phenotype (%),[3]; [9],69% and 66%
